We go through five compounds from PubChem BioAssay AID602228 (Southern Research Specialized Biocontainment Screening …, 2012).

Records with an inconclusive call do not appear. The source made the active and inactive calls.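 The calls were made as follows: active = viability below 80% at one or more tested concentrations; inconclusive = replicate runs disagree on the 80% viability cutoff; inactive = viability above 80% at every tested concentration.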

Test [1] is described as follows: viability loss in Vero E6 cells – cell-based, set 2, cytotoxicity control for PfM1AAP inhibitor project, dose response (AID 602228). Particulars: Vero E6 viability, CellTiter-Glo luminescence, 72 h; at 50 µM (top of the series). The method, boiled down: (§1)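 Material – Vero E6 cell line · Compound – 10 concentrations, 2-fold dilution steps · Schedule – 72 h treatment at 37 °C · Technique – CellTiter-Glo ATP luminescence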
In general terms: Cellular ATP, detected with luciferase, serves as a proxy for viable cell number.

The test system of test [2] is Vero E6 viability, CellTiter-Glo luminescence, 72 h. Described as above. The method, boiled down: as §1

Broadly, the viability is a per cent measure of how many cells are alive, often set against a control. As for `O=C(NCc1ccc2c(c1)OCO2)C1CCN(S(=O)(=O)c2ccc(Br)s2)CC1`, the viability in test [1] is 89.3% (inactive).
The same measure, in the same setting: the figure for `CC[C@H](C)[C@H](NS(=O)(=O)c1ccc(Br)s1)C(=O)NCc1ccc2c(c1)OCO2` is 95.3% (inactive).
As usually defined, the CC50 is the concentration giving 50% cytotoxicity. As for `O=C(NCc1ccc(F)cc1)C1CCN(S(=O)(=O)c2ccc(Br)s2)CC1`, the CC50 in test [2] was 39.6 µM.
Take `O=C(NCc1ccc(Cl)cc1)C1CCN(S(=O)(=O)c2ccc(Br)s2)CC1`: in test [2], the CC50 is 17.7 µM.
On to `O=C(NCc1ccccc1)C1CCN(S(=O)(=O)c2ccc(Br)s2)CC1`, for which, in test [2], the CC50 was 47.4 µM.
